Active and inactive are the calls of the source. The rule behind the calls is not given here. Where a SMILES comes first, the peptide text is derived from it.
Legend:
NCI-H522 = test: Cytotoxicity against human NCI-H522 cells assessed as cell viability at 10 uM after 48 hrs by sulforhodamine B assay; type: functional; settings: NCI-H522, 48 h, read-out: Activity
Procedure, shortened: (§1)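 Tested at a single high dose of 10−5 M across the full NCI 60 human cancer cell line panel. Read-out is percent growth of treated cells.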

LOX IMVI = test: Cytotoxicity against human LOXIMVI cells assessed as viable cells at 10 uM after 48 hrs by sulforhodamine B assay; type: functional; settings: read-out: Activity; procedure, shortened: as §1
IGROV-1 = test: Cytotoxicity against human IGROV1 cells assessed as viable cells at 10 uM after 48 hrs by sulforhodamine B assay; type: functional; settings: IGROV-1, 48 h, read-out: Activity; procedure, shortened: as §1
UO-31 = test: Cytotoxicity against human UO31 cells assessed as viable cells at 10 uM after 48 hrs by sulforhodamine B assay; type: functional; settings: UO-31, 48 h, read-out: Activity; procedure, shortened: as §1
Plasmodium falciparum = test: Antimalarial activity against Plasmodium falciparum W2 clone after 48 hrs by fluorescence microplate reader assay; type: functional, organism-based
[1] = test system: Mycobacterium tuberculosis; test: Antituberculosis activity against Mycobacterium tuberculosis […] by alamar blue assay; type: functional, organism-based
Hepatitis B virus = test: Antiviral activity against HBV; type: functional, organism-based
Human alphaherpesvirus 1 = test: Antiviral activity against HSV1; type: functional, organism-based
Human alphaherpesvirus 2 = test: Antiviral activity against HSV2; type: functional, organism-based
Influenza A virus = test: Antiviral activity against Influenza A H5N1; type: functional, organism-based
Influenza B virus = test: Antiviral activity against Influenza B; type: functional, organism-based
[2] = test system: Respiratory syncytial virus; test: Antiviral activity against RSV A; type: functional, organism-based
West Nile virus = test: Antiviral activity against WNV; type: functional, organism-based
Rift Valley fever virus = test: Antiviral activity against Rift Valley fever virus; type: functional, organism-based
Microglia = test: Antiinflammatory activity in LPS-stimulated rat neonatal microglia assessed as inhibition of PMA-stimulated superoxide anion production; type: functional

Row | Compound | viability at 10 µM (NCI-H522) | viability at 10 µM (LOX IMVI) | viability at 10 µM (IGROV-1) | viability at 10 µM (UO-31) | Activity (Plasmodium falciparum) | Activity [1] | Activity (Hepatitis B virus) | Activity (Human alphaherpesvirus 1) | Activity (Human alphaherpesvirus 2) | Activity (Influenza A virus) | Activity (Influenza B virus) | Activity [2] | Activity (West Nile virus) | Activity (Rift Valley fever virus) | Activity (Microglia)
1 | CC[C@H](C)[C@@H]1NC(=O)[C@H]([C@@H](C)CC)NC(=O)[C@H]([C@@H](C)CC)NC(=O)[C@@H]2CCCN2C(=O)[C@H]([C@H](C)O)NC(=O)[C@@H]2CCCN2C(=O)[C@@H]2CCCN2C(=O)[C@H](CC(C)C)NC1=O [DOMINICIN] | 100% | 100% | 100% | 32.8% | inactive | inactive | inactive | inactive | inactive | inactive | inactive | inactive | inactive | inactive | inactive
2 | CC(C)[C@@H]1NC(=O)[C@H](Cc2ccccc2)NC(=O)[C@@H]2CCCN2C(=O)[C@H]([C@@H](C)O)NC(=O)[C@H](C)NC(=O)[C@@H]2CCCN2C(=O)[C@@H]2CCCN2C1=O [EURYJANICIN B] (cyclo(ATPFVPP)) | 83.9% | 88.6% | 91.3% | 76.3% | inactive | inactive | inactive | inactive | inactive | inactive | inactive | inactive | inactive | inactive | inactive
3 | CC[C@@H](C)[C@@H]1NC(=O)[C@@H]2CCCN2C(=O)[C@H](Cc2ccccc2)NC(=O)[C@H](CC(C)C)NC(=O)[C@@H]2CCCN2C(=O)[C@H]([C@H](C)CC)NC(=O)[C@H](CO)NC1=O [EURYJANICIN C] | 95.1% | 88% | 100% | 83.4% | inactive | inactive | inactive | inactive | inactive | inactive | inactive | inactive | inactive | inactive | inactive
4 | CC[C@@H](C)[C@@H]1NC(=O)[C@@H]2CCCN2C(=O)[C@H](CO)NC(=O)[C@H](Cc2ccccc2)NC(=O)[C@H]([C@H](C)CC)NC(=O)[C@@H]2CCCN2C(=O)[C@H](Cc2ccccc2)NC1=O [EURYJANICIN D] | 94.6% | 87.6% | 100% | 82.7% | inactive | inactive | inactive | inactive | inactive | inactive | inactive | inactive | inactive | inactive | inactive

— ChEMBL document CHEMBL1154269, “Isolation and structural elucidation of euryjanicins B-D, proline-containing cycloheptapeptides from the Caribbean marine sponge Prosuberites laughlini” (2009)
